Reference: PubChem BioAssay
Calls of active or inactive are those of the source.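 Rule for the calls, unless noted: active = fluorescence slope higher than the sample average by over 3 SD (cut at about -0.22 in these data, passing the limit was not always enough); inactive = the rest.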

Tests used:
[1] = inhibitors of TNFa-induced NFkB p65 translocation, primary screen, imaging, HUVEC, MLSMR starter and 10KST1 sets (AID 438;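 active = inhibition above 20% together with a positive visual image hit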;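 note: compound added about 3h40 before a 20 min TNFalpha stimulation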;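 for inhibition: signal is the nuclear over cytoplasmic p65 intensity ratio per well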); conditions: HUVEC TNFa-induced p65 nuclear translocation; cell count: measured here: nuclei count (cytotoxicity indicator), at 2.08 µM; inhibition: at 2 µM, stronger effect = higher value, 0% TNFa-plus-vehicle, 100% no-TNFa wells
[2] = inhibitors of E-selectin induction by TNFa, primary screen, imaging, HUVEC, immunofluorescence, MLSMR starter and 10KST1 sets (AID 487;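 active = visually confirmed hit in the image check and inhibition above 20%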;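 for inhibition: signal is fraction of cell area covered by stained E-selectin grains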;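 for nuclei count: 100% = median nuclei count of all wells on the same plate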); conditions: HUVEC TNFalpha-induced E-selectin immunofluorescence imaging, at 2 µM; inhibition: stronger effect = higher value; nuclei count: measured here: cell number, toxicity
[3] = DUSP6 inhibitors restoring Erk phosphorylation by chemical complementation, primary imaging in DUSP6-transfected HeLa (AID 609;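 active = compounds giving at least 50% inhibition in the cell-based MKP-3 phosphatase rescue imaging test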;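 for inhibition: phospho-Erk level distribution per well compared with pooled transfected vehicle control wells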); conditions: HeLa MKP-3 transfected, phospho-Erk imaging KS statistic, at 10 µM, cells stimulated with TPA for 15 min
[4] = target: Dual specificity protein phosphatase 6 (Homo sapiens) (UniProt Q16828); assay: as above; conditions: HeLa MKP-3 transfected, phospho-Erk imaging KS statistic; at 10 µM; stronger effect = higher value; cells stimulated with TPA for 15 min
[5] = target: Voltage-gated potassium channel subunit beta-2 (Rattus norvegicus) (UniProt P62483); assay: KvBeta enzyme negative modulators, primary screen, biochemical, NADPH fluorescence (AID 622); conditions: recombinant KvBeta, 4-cyanobenzaldehyde reduction, at 10 µM, stronger effect = higher value;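 note: slope of raw intensity against log time taken from 70 to 1610 s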
[6] = target: Voltage-gated potassium channel subunit beta-2 (Rattus norvegicus) (UniProt P62483); assay: KvBeta positive modulators, primary screen, biochemical, NADPH fluorescence (AID 623;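 active = NADPH fluorescence slope more negative than the mean of all samples by about 3 SD, 99.7% confidence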;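 note: fluorescence intensity change per second fitted from 20 to 320 s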); conditions: Recombinant KvBeta, NADPH fluorescence decrease slope, 10 min; at 10 µM; stronger effect = lower value
[7] = target: Alpha-2C adrenergic receptor (Homo sapiens) (UniProt P18825); assay: modulators of alpha2C/GIRK thallium flux, primary screen, cell-based, HEK293 alpha2C/GIRK1/2 (AID 624;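 active = fluorescence slope after compound addition differing from the mean of all screened samples at 99.7% confidence, in either direction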;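 note: slope of fluorescence ratio to pre-addition baseline per second over 15 to 24 s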); conditions: thallium flux BTC fluorescence, at 10 µM, actives lie on both sides
[8] = inhibitors of larval lipid processing in zebrafish, primary screen, whole organism, PED6 fluorescence, gall bladder and intestine (AID 686;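 active = a full or partial loss of lipid-probe fluorescence in the fish gall bladder, intestine or both, judged by eye; inactive = no fluorescence loss, or compound toxic to the fish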;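 note: larvae 5 to 7 days old with five fish per well; signal comes from phospholipase A2 cleavage of quenched PED6 carried via bile; overnight exposure to compound and PED6 before scoring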); conditions: Zebrafish larvae PED6 lipid processing, fluorescence scoring; screened at 20 µM (by protocol)
Summary of the method: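 System: live zebrafish larvae aged 5-7 days, whole organism; measure: graded gall bladder and intestinal fluorescence inhibition per well; incubation: overnight exposure; reagent: ingested quenched lipid PED6 at 100 nM; signal: By-eye fluorescence microscopy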

[9] = inhibitors of Chlamydomonas gravitaxis, primary screen, whole organism, Chlamydomonas reinhardtii, WT vs cilia-less mutant, absorbance, 96-well (AID 463189;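 active = inhibition at or above 50% relative to wild type and mutant plate controls; inactive = inhibition below 50%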;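 note: 0% = wild type cc124 cells in DMSO and 100% = ciliumless bld1 mutant cells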); conditions: OD600 absorbance, 2 days, at 10 µM, stronger effect = higher value
[10] = measured here: cell density z-score
[11] = measured here: nuclear c-Myc green intensity z-score
[12] = measured here: nuclear pErk red intensity z-score, stronger effect = higher value

Alpha-2C adrenergic receptor (Homo sapiens), sequence (P18825 whole entry, looked up): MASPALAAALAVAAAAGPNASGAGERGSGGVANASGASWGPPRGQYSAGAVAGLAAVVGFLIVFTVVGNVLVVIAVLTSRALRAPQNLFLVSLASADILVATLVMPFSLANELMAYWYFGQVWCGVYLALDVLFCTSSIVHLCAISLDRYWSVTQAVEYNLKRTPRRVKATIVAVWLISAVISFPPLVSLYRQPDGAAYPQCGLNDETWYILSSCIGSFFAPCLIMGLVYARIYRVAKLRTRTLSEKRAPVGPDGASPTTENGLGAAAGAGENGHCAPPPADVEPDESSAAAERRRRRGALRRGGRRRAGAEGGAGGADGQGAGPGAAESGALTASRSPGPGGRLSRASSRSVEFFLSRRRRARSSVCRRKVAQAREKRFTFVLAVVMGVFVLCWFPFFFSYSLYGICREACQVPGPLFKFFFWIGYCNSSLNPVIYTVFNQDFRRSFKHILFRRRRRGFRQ
Voltage-gated potassium channel subunit beta-2 (Rattus norvegicus), sequence (P62483 whole entry, looked up): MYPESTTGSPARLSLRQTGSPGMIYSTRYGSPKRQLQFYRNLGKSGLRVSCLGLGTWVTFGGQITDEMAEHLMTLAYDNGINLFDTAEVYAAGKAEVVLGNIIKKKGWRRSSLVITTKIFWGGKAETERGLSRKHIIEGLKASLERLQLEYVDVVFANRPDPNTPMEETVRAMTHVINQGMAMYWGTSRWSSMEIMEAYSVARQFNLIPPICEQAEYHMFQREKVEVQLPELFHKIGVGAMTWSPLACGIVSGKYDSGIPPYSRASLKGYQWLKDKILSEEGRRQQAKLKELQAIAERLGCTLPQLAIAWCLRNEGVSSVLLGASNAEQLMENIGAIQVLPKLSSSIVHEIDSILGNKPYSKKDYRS
Dual specificity protein phosphatase 6 (Homo sapiens), sequence (Q16828 whole entry, looked up): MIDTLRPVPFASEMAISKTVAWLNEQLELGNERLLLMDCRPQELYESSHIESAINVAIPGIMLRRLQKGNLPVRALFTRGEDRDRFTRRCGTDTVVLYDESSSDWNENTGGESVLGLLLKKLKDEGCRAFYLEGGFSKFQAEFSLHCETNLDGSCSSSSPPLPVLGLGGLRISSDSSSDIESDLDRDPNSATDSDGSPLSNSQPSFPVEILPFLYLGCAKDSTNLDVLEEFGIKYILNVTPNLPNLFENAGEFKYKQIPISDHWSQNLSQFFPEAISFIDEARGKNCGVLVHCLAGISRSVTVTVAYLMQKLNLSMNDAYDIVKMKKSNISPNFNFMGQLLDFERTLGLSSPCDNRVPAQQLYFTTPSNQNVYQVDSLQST

Row | Compound | cell count [1] | inhibition [1] | inhibition [2] | nuclei count [2] [%] | z-score [3, 10] | z-score [3, 11] | z-score [3, 12] | inhibition [4] | fluorescence slope [5] | NADPH fluorescence slope [6] | slope [7] | outcome [8] | inhibition [9]
1 | CN(C)CC(O)COc1ccc(C(C)(C)c2ccc(OCC(O)CN(C)C)cc2)cc1 (stereo not drawn) | 459 | 2.6% (inactive) | -216% (inactive) | 154 | -1.06 | 1.22 | 0.592 | -5.62% (inactive) | -0.397 (inactive) | -3.1e-05 (inactive) | 0.0054 (inactive) | inactive | -19.9% (inactive)
2 | Cc1nn2c(-c3ccc(Cl)cc3)nnc2s1 | 551 | -6.5% (inactive) | -65.8% (inactive) | 86.3 | -0.293 | -0.329 | 0.206 | -6.06% (inactive) | -0.421 (inactive) | -1.1e-05 (inactive) | 0.00662 (inactive) | inactive | 17.4% (inactive)
3 | O=C(c1ccco1)N1CCN(CCOCCOc2cccc3ccccc23)CC1 | 473 | -5.4% (inactive) | -81.6% (inactive) | 121 | -1.67 | -0.183 | 1.98 | -2.07% (inactive) | -0.504 (inactive) | -0.000107 (inactive) | 0.00477 (inactive) | inactive | 16.4% (inactive)
4 | Cc1c(OCc2ccccc2)c(=O)ccn1Cc1ccccc1 | 560 | -7.9% (inactive) | -27.8% (inactive) | 226 | 0.907 | -0.745 | -0.326 | -2.91% (inactive) | -0.379 (inactive) | -2.4e-05 (inactive) | 0.00471 (inactive) | inactive | -5.81% (inactive)
5 | Cc1ccc(OCC(=O)N2CCC(N3CCCCCC3)CC2)cc1 | 387 | -12% (inactive) | -349% (inactive) | 176 | -0.193 | 0.541 | -0.692 | 9.39% (inactive) | -0.391 (inactive) | -2.1e-05 (inactive) | 0.00447 (inactive) | inactive | 4.12% (inactive)
6 | CC(C)Nc1nc(NC(C)C)nc(N(C)n2cnnc2)n1 | 629 | -8.8% (inactive) | 27.2% (inactive) | 188 | 0.189 | -1.82 | 0.165 | 20.8% (inactive) | -0.482 (inactive) | -0.000155 (inactive) | 0.0051 (inactive) | inactive | -5.15% (inactive)
7 | CSc1nnc(C)c(=O)[nH]1 | 627 | 3.2% (inactive) | -23.8% (inactive) | 149 | 0.361 | -1.1 | -0.0421 | -1.12% (inactive) | -0.463 (inactive) | -0.000266 (inactive) | 0.00552 (inactive) | inactive | 6% (inactive)
8 | Cc1c([C@H]2[C@@H](CC#N)C2(C)C)c2ccccc2n1C | 637 | -3.8% (inactive) | -51.3% (inactive) | 153 | -0.588 | 0.872 | 0.83 | -6.48% (inactive) | -0.536 (inactive) | -9.2e-05 (inactive) | 0.00537 (inactive) | inactive | 11.5% (inactive)
9 | COc1cccc(/C(O)=C2/C(=O)C(=O)N(CCCN(C)C)C2c2cccc(Cl)c2)c1 (stereo not drawn) | 339 | -13.6% (inactive) | -326% (inactive) | 182 | 0.0823 | -0.754 | 0.354 | 11.3% (inactive) | -0.436 (inactive) | -5.7e-05 (inactive) | 0.00508 (inactive) | inactive | 1.66% (inactive)
10 | CCN1CCN(c2nc3c(C)cccn3c(=O)c2/C=C(\C#N)S(=O)(=O)c2ccc(C)cc2)CC1 | 519 | -0.8% (inactive) | -173% (inactive) | 118 | 0.354 | -1.44 | 0.701 | 1.6e-07% (inactive) | -0.51 (inactive) | -6.4e-05 (inactive) | 0.00274 (inactive) | inactive | 14.6% (inactive)
11 | Oc1ccccc1CNn1cnnc1 | 563 | -0.7% (inactive) | -6.7% (inactive) | 168 | -0.0903 | -0.194 | 0.333 | -3.5% (inactive) | -0.324 (inactive) | 1.4e-05 (inactive) | 0.00654 (inactive) | inactive | 18.3% (inactive)
12 | COC(=O)CSc1nnc2n(-c3ccc(OC)cc3)c(=O)c3c4c(sc3n12)CCCCC4 | 607 | -2.8% (inactive) | -233% (inactive) | 149 | -0.0268 | 0.911 | -4.12 | 1.04% (inactive) | -0.411 (inactive) | -4.4e-05 (inactive) | 0.00667 (inactive) | inactive | -10.1% (inactive)
13 | CCOc1cc2nc(-c3ccc(OC)c(OC)c3)nc(N3CCOCC3)c2cc1OC | 497 | -26.2% (inactive) | -85% (inactive) | 151 | -0.0989 | -1.76 | -2.63 | 20.9% (inactive) | -0.455 (inactive) | -1.4e-05 (inactive) | 0.00555 (inactive) | inactive; toxic | 84.6% (active)
14 | Cc1c(CCC#N)c(N2CCCCC2)n2c(nc3ccccc32)c1C#N | 547 | -20.4% (inactive) | -116% (inactive) | 155 | 0.117 | -1.2 | -0.217 | -6.06% (inactive) | -0.341 (inactive) | -2.7e-05 (inactive) | 0.00724 (inactive) | inactive | 4.74% (inactive)
15 | Cc1ccc(C(=O)C2=C(O)C(=O)N(c3ncccn3)C2c2cccc(Cl)c2)o1 (stereo not drawn) | 472 | -8.1% (inactive) | -43% (inactive) | 177 | 0.573 | 0.527 | -0.321 | 0.671% (inactive) | -0.287 (inactive) | -2.1e-05 (inactive) | 0.00586 (inactive) | inactive | 1.33% (inactive)
16 | Nc1nonc1-c1noc(N2CCOCC2)n1 | 306 | -10.9% (inactive) | -42.1% (inactive) | 106 | 0.592 | 0.125 | 0.227 | -12.3% (inactive) | -0.281 (inactive) | 1e-05 (inactive) | 0.00528 (inactive) | inactive | 17.1% (inactive)
17 | Clc1ccc(SCc2cn3ccsc3n2)cc1 | 516 | -11.3% (inactive) | -61.5% (inactive) | 170 | -0.751 | 0.432 | -0.146 | -11% (inactive) | -0.476 (inactive) | -0.000195 (inactive) | 0.0044 (inactive) | inactive | 31.1% (inactive)
18 | CCC1(C)Cc2c(sc3nc4n(c(=O)c23)CCS4)CO1 (stereo not drawn) | 596 | -14.8% (inactive) | -109% (inactive) | 182 | -1.93 | -0.473 | 1.15 | -6.86% (inactive) | -0.336 (inactive) | -1e-05 (inactive) | 0.00519 (inactive) | inactive | 5.08% (inactive)
19 | Cc1cc(=O)oc(C)c1C(=O)N1CCN(C)CC1 | 367 | -10.4% (inactive) | -117% (inactive) | 167 | -1.15 | 0.212 | 0.815 | -8.59% (inactive) | -0.463 (inactive) | -0.000105 (inactive) | 0.00444 (inactive) | inactive | 5.44% (inactive)
20 | CCCCCCC(=O)N1CCN(c2cc3c(cc2F)c(=O)c(C(=O)O)cn3CC)CC1 | 402 | 6% (inactive) | -166% (inactive) | 224 | -1.36 | 0.0882 | 0.161 | 6.04% (inactive) | -0.0683 (inactive) | -1.7e-05 (inactive) | 0.0054 (inactive) | inactive | 4.18% (inactive)
21 | Cc1cc(=O)oc2cc(OCCSCCN3CCOCC3)ccc12 | 382 | -4.7% (inactive) | -171% (inactive) | 162 | 1.19 | 0.929 | 0.186 | 15.1% (inactive) | -0.358 (inactive) | -6.2e-05 (inactive) | 0.00648 (inactive) | inactive | -5.19% (inactive)
